Key:
Format in all cases: ADME, organism-based
[1] = Oral bioavailability in normally fed BALB/c mouse at 10 mg/kg, im; conditions: in vivo, intramuscular
Outline: (§1)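 Male BALB/c mice, 6-8 weeks (25-30 g), fed or food-deprived 15 h with water available; tobramycin in physiologic solution given by gavage (50 mg/kg), or 10 mg/kg iv (tail vein) or im (hind leg) in fed mice. Groups of 3 per time point; submandibular blood at 0-180 min; plasma tobramycin by homogeneous enzyme immunoassay; noncompartmental PK analysis.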

[2] = Half life in normally fed BALB/c mouse at 50 mg/kg, po; design: dose 50 mg/kg, route oral; conditions: in vivo; outline: as §1
[3] = Cmax in normally fed BALB/c mouse at 10 mg/kg, im; design: dose 10 mg/kg, route intramuscular; conditions: in vivo; outline: as §1
[4] = AUClast in normally fed BALB/c mouse at 50 mg/kg, po; design: time 0 - last, dose 50 mg/kg, route oral; conditions: plasma; outline: as §1
[5] = AUClast in 15 hrs fasted BALB/c mouse at 50 mg/kg, po; design: time 0 - last, dose 50 mg/kg, route oral; conditions: plasma; outline: as §1
[6] = Cmax in 15 hrs fasted BALB/c mouse at 50 mg/kg, po; design: dose 50 mg/kg, route oral; conditions: in vivo; outline: as §1
[7] = Cmax in normally fed BALB/c mouse at 50 mg/kg, po; design: dose 50 mg/kg, route oral; conditions: in vivo; outline: as §1
[8] = Half life in 15 hrs fasted BALB/c mouse at 50 mg/kg, po; design: dose 50 mg/kg, route oral; conditions: in vivo; outline: as §1
[9] = AUC (0 to infinity) in 15 hrs fasted BALB/c mouse at 50 mg/kg, po; design: time infinity, dose 50 mg/kg, route oral; conditions: plasma; outline: as §1
[10] = Tmax in 15 hrs fasted BALB/c mouse at 50 mg/kg, po; design: dose 50 mg/kg, route oral; conditions: in vivo; outline: as §1
[11] = Tmax in normally fed BALB/c mouse at 10 mg/kg, iv; design: dose 10 mg/kg, route intravenous; conditions: in vivo; outline: as §1
[12] = Half life in normally fed BALB/c mouse at 10 mg/kg, iv; design: dose 10 mg/kg, route intravenous; conditions: in vivo; outline: as §1
[13] = Half life in normally fed BALB/c mouse at 10 mg/kg, im; design: dose 10 mg/kg, route intramuscular; conditions: in vivo; outline: as §1
[14] = AUC (0 to infinity) in normally fed BALB/c mouse at 10 mg/kg, iv; design: time infinity, dose 10 mg/kg, route intravenous; conditions: plasma; outline: as §1
[15] = AUClast in normally fed BALB/c mouse at 10 mg/kg, iv; design: time 0 - last, dose 10 mg/kg, route intravenous; conditions: plasma; outline: as §1
[16] = AUClast in normally fed BALB/c mouse at 10 mg/kg, im; design: time 0 - last, dose 10 mg/kg, route intramuscular; conditions: plasma; outline: as §1
[17] = Cmax in normally fed BALB/c mouse at 10 mg/kg, iv; design: dose 10 mg/kg, route intravenous; conditions: in vivo; outline: as §1
[18] = Tmax in normally fed BALB/c mouse at 50 mg/kg, po; design: dose 50 mg/kg, route oral; conditions: in vivo; outline: as §1
[19] = Tmax in normally fed BALB/c mouse at 10 mg/kg, im; design: dose 10 mg/kg, route intramuscular; conditions: in vivo; outline: as §1
[20] = AUC (0 to infinity) in normally fed BALB/c mouse at 50 mg/kg, po; design: time infinity, dose 50 mg/kg, route oral; conditions: plasma; outline: as §1
[21] = Oral bioavailability in normally fed BALB/c mouse at 50 mg/kg, po; conditions: in vivo; outline: as §1
[22] = AUC (0 to infinity) in normally fed BALB/c mouse at 10 mg/kg, im; design: time infinity, dose 10 mg/kg, route intramuscular; conditions: plasma; outline: as §1
[23] = Oral bioavailability in 15 hrs fasted BALB/c mouse at 50 mg/kg, po; conditions: in vivo; outline: as §1
Mus musculus = assay: Oral bioavailability in normally fed BALB/c mouse at 10 mg/kg, iv; conditions: in vivo; outline: as §1

bioavailability [1]: 96.5%
half-life [2]: 41.6 min
Cmax [3]: 16500 ng/mL
AUC(0-t) [4]: 274 ng·h/mL
AUC(0-t) [5]: 7060 ng·h/mL
Cmax [6]: 7800 ng/mL
Cmax [7]: 330 ng/mL
half-life [8]: 22 min
AUC(0-inf) [9]: 7300 ng·h/mL
Tmax [10]: 15 min
Tmax [11]: 5 min
half-life [12]: 20.3 min
half-life [13]: 17.7 min
AUC(0-inf) [14]: 11500 ng·h/mL
AUC(0-t) [15]: 11400 ng·h/mL
AUC(0-t) [16]: 11000 ng·h/mL
Cmax [17]: 35300 ng/mL
Tmax [18]: 15 min
Tmax [19]: 15 min
AUC(0-inf) [20]: 316 ng·h/mL
bioavailability [21]: 0.48%
AUC(0-inf) [22]: 11100 ng·h/mL
bioavailability [23]: 12.4%
F (Mus musculus): 100%
Structure (SMILES): NC[C@H]1O[C@H](O[C@H]2[C@H](O)[C@@H](O[C@H]3O[C@H](CO)[C@@H](O)[C@H](N)[C@H]3O)[C@H](N)C[C@@H]2N)[C@H](N)C[C@@H]1O [TOBRAMYCIN]

Source: ChEMBL document CHEMBL1255400, “Fasting increases tobramycin oral absorption in mice” (Antimicrob Agents Chemother, 2010)
